# This sample holds only a part of the variants without activity.
# B1: tRNA (parent)
# chain: GUUCCGUUGGCGUAAUGGUAACGCGUCUCCCUCCUAAGGAGAAGACUGCGGGUUCGAGUCCCGUACGGAACG
# Variants of: B1
# Test: yeast fitness relative to wild type (ratio to wild type); higher = fitter; tRNA-Arg(CCU), competitive growth, 37 C, YPD
# Procedure, shortened: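 Amplicons of the tRNA-Arg(CCU) gene were sequenced, 100-nucleotide paired-end, from the start population and from each end population of a pooled yeast competition. The competition, in six parallel replicates, lasted 24 hours in YPD at 37°C. Fitness relative to wild type was calculated from changes in genotype frequencies. Genotypes had to have ≥ 100 starting reads, and estimates < 0.5 were set to 0.5.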
row,Variant,yeast fitness
1,U3G C49G C60G C62G G63A,≤ 0.5
2,U3G C49U G58A,0.901
3,U3G C49U G58A G63A,0.584
4,U3G C55A G58A,≤ 0.5
5,U3G C55U C66U,≤ 0.5
6,U3G C60G,0.577
7,U3G C60U,0.66
8,U3G C62A,0.75
9,U3G C66U A70U,0.534
10,U3G G6A A14G C55G A65G,≤ 0.5
11,U3G G6A A14G G38C G41C C62G,≤ 0.5
12,U3G G6A A36U G48C G52C A57U C60G,0.569
13,U3G G6C C30U C33G A36C A40U,≤ 0.5
14,U3G G9C A20G C29A G67U,≤ 0.5
15,U3G G9C C33G G63A,0.606
16,U3G G10A A21C U28A G68C,≤ 0.5
17,U3G G10C C46U G48A,≤ 0.5
18,U3G G12A,0.682
19,U3G G12A C27A C29G U53A C60A A69C,≤ 0.5
20,U3G G12C A42U G67C,≤ 0.5
21,U3G G12C A70C,0.545

row,Variant,yeast fitness
1,U3G G17A,0.665
2,U3G G17A C24A C34A C46G,≤ 0.5
3,U3G G17A C30U A57U,≤ 0.5
4,U3G G17C C29U A37G C61U A70C,0.512
5,U3G G17C C61A,0.61
6,U3G G17C C62U,≤ 0.5
7,U3G G18A A69U,≤ 0.5
8,U3G G18A C30G G41U C49G,≤ 0.5
9,U3G G18A C60G,0.538
10,U3G G18A G25A C29A,≤ 0.5
11,U3G G18A G41A A45U,≤ 0.5
12,U3G G18C G44A,≤ 0.5
13,U3G G23A A36U A43G C61A A70G,≤ 0.5
14,U3G G25A,0.768
15,U3G G25A A45U C62A,≤ 0.5
16,U3G G25A C27G G50C,0.537
17,U3G G25A C61U,0.733
18,U3G G39A A40G,≤ 0.5
19,U3G G41A,0.748
20,U3G G44C U54A,≤ 0.5
21,U3G G48A,0.856

row,Variant,yeast fitness
1,U3G G48A A69U,0.638
2,U3G G48C G67A,0.683
3,U3G G48U,0.937
4,U3G G50A,0.817
5,U3G G50A C62U,1.04
6,U3G G52C C62A A65C A70U,≤ 0.5
7,U3G G56A,0.898
8,U3G G67C,0.825
9,U3G G68U,0.808
10,U3G U7A G9A U28C A40U,≤ 0.5
11,U3G U7C A40U,0.502
12,U3G U7G C22U C60G,≤ 0.5
13,U3G U8A C24A A70G,≤ 0.5
14,U3G U8A C31A C55U,≤ 0.5
15,U3G U8A G18C C29G A36C,≤ 0.5
16,U3G U8A G18C G50C,≤ 0.5
17,U3G U8A U26G G38C A40C U53C,0.566
18,U3G U8C A15U C49A,0.597
19,U3G U8C A45G,0.702
20,U3G U8C C33U U54C C66A,≤ 0.5
21,U3G U8C C62A,≤ 0.5

row,Variant,yeast fitness
1,U3G U8C G58A,0.763
2,U3G U13A,1.1
3,U3G U13A U16A C62U U64A,≤ 0.5
4,U3G U13C A14U C29A,0.672
5,U3G U13C A14U C29A A69C,0.562
6,U3G U13C A14U C29A C55U,0.611
7,U3G U13C C22A,0.656
8,U3G U13C C22A G25C C33U A69C,≤ 0.5
9,U3G U13C C33A A42U C55A,0.585
10,U3G U13G A14C G39C G41A C60G C61U C62G A65U,0.543
11,U3G U16A A65G,0.664
12,U3G U16C G39C A45C C49G,≤ 0.5
13,U3G U16C G39C A45C C49G A69U,≤ 0.5
14,U3G U16G,1.02
15,U3G U16G U28C A57U,≤ 0.5
16,U3G U19C,0.841
17,U3G U19G,0.641
18,U3G U26A A65G,≤ 0.5
19,U3G U26A C29A C34A G38A A65U,≤ 0.5
20,U3G U26A U28G A45C U54C G67A A69U,≤ 0.5
